This is an account of results in PubChem BioAssay.

Assay [1] can be described thus: Her2 expression decrease, cell viability multiplex – SKBR3 breast tumor cells, AlphaScreen, ATP viability, primary screen (AID 461;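 active = Her2 level under about 52% in both replicate screens, with viability over 70% of control, limit read from the data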;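 as to Her2 level: lower value means less Her2 protein in the cells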;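 as to viability: percent of carrier control wells set as 100% viability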). The settings on record: SKBR3 Her2 protein level, 18-24 h, measured here: SKBR3 viability, ATP luminescence, at 10 µM. In general terms: Bead proximity is the source of the signal in Alpha formats.
In assay [2] the target is Receptor tyrosine-protein kinase erbB-2 (Homo sapiens) (UniProt P04626). The description is as above. Particulars: 18-24 h, at 10 µM, stronger effect = lower value.
Receptor tyrosine-protein kinase erbB-2 (Homo sapiens), sequence (P04626 whole entry, looked up): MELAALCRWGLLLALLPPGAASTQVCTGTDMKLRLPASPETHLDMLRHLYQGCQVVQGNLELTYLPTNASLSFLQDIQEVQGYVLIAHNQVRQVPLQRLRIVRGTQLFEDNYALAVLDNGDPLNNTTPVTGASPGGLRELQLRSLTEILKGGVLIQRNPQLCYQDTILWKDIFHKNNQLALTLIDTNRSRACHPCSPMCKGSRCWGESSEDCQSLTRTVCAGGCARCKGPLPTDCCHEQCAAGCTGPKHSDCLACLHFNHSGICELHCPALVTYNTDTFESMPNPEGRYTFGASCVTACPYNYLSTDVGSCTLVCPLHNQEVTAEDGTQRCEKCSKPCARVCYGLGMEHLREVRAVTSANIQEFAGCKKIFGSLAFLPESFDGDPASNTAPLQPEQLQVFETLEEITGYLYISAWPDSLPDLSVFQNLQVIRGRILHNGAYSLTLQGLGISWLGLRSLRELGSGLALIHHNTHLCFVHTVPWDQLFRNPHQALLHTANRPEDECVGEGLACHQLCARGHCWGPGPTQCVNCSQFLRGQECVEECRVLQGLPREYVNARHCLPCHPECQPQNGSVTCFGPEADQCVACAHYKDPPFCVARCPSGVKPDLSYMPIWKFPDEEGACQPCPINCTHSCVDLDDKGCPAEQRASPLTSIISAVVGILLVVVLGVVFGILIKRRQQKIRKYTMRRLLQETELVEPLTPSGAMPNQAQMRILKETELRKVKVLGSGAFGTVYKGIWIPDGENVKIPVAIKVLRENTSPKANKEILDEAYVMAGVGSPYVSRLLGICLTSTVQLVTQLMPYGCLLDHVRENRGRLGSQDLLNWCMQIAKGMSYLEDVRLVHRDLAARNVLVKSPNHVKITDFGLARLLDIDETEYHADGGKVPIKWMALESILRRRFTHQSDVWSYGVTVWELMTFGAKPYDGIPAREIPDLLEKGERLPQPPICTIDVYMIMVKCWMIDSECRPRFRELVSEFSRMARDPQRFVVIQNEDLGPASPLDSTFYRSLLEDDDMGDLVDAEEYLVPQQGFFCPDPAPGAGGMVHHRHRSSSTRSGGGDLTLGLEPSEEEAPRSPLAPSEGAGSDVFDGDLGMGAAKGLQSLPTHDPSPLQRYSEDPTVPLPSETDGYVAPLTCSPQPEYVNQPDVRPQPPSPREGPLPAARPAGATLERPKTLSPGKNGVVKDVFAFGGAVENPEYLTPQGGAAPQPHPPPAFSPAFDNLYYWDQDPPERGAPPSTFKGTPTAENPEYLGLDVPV
A short description of assay [3]: reduced viability of SK-BR-3 breast cancer cells – cell-based, 24 h, human, pilot screen (AID 572;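 active = viability at or below 10% of carrier control in both of two separate runs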;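 also: compound exposure lasted between 18 and 24 h rather than exactly 24 h; 100% = carrier-treated control wells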). Particulars: SK-BR-3 viability, CellTiter-Glo luminescence, at 10 µM, stronger effect = lower value. On the technique in general: ATP-based viability assays read luminescence as a measure of living cells.
Assay [4] is described as follows: HUVEC growth inhibition – cell-based, human, primary screen (AID 575;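 active = viability at or below 30% in both replicate assays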;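 also: 100% = median of untreated cell wells with 0.1% DMSO on each plate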). Particulars: HUVEC proliferation, CellTiter-Glo luminescence, 72 h; at 10 µM; stronger effect = lower value. The essentials: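 Material: primary human umbilical vein endothelial cells / Schedule: 72 h exposure, 37 °C, 5% CO2, 30 min RT equilibration / Signal: ATP-based CellTiter-Glo luminescent read / Read-out basis: percent of median DMSO-control luminescence / Control set: 32 DMSO-only cell-control wells (high), 32 MePR drug-control wells (low) per plate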

Assay [5] can be described thus: H69AR cell proliferation blockers – human, duplicate replicates, primary screen (AID 580;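 active = viability at or under a set limit in both replicates, limit being median viability minus 3 SD, cut at about 48% in these data, passing the limit was not always enough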;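 also: 100% = mean luminescence of untreated wells and 0% = no signal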). The settings on record: H69AR lung tumor cells viability, ATP luminescence, 72 h; at 10 µM; stronger effect = lower value.
A short description of assay [6]: MRP1 drug-resistance reversers in H69AR cells – cell-based, doxorubicin co-treatment, pilot screen (AID 601). The settings on record: CellTiter-Glo, 72 h, at 10 µM; for differential viability (reversal): stronger effect = higher value.
Assay [7] can be described thus: yeast transport mutant growth inhibition pilot in 384-well plates, post-Golgi transport modulator project (AID 636; in the data active = inhibition above about 31%). Particulars: absorbance 615 nm, about 18 h, stronger effect = higher value.
Assay [8] in a line: growth suppression of yeast trafficking mutant, preliminary HTS, modulators of trafficking downstream of Golgi apparatus project, 1536-format plate, OD 615 nm (AID 637; in the data active = inhibition above about 30%). Particulars: yeast transport mutant growth, absorbance 615 nm, 18 h; stronger effect = higher value.
[9] abbreviates: H69AR cells + 2 uM doxorubicin, measured here: viability with 2 uM doxorubicin, stronger effect = lower value.
The mark [10] stands for this setting: H69AR cells, compound alone cytotoxicity.

Each structure is given as a SMILES string. Activity calls are given as the source filed them.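 The calls were made as follows, unless noted: active = viability loss from added drug above about 55%, and viability with drug at most 40%, in both replicates (limit read from the data, passing the limit was not always enough); inconclusive = both conditions met in only one replicate; inactive = neither replicate meets both conditions.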

`Cc1ccc(N=C2NC(=O)CS2)c(C)c1`: the viability in assay [1] is 71%; in assay [3] it was 71% (inactive); in assay [4] it was 89.7% (inactive); in assay [5], 102% (inactive); in assay [6] (setting [9]), 96.7%; in assay [6] (setting [10]) it was 102%. Also, the Her2 level in assay [2] was 91% (inactive). In addition, the differential viability (reversal) in assay [6] (H69AR cells + 2 uM doxorubicin) is 5.32% (inactive). The inhibition was -5% (inactive) in assay [7] and 5.57% (inactive) in assay [8].

For `Fc1ccc(-c2csc3nnc(SCc4cccnc4)n23)cc1`, the viability in assay [1] is 108%; in assay [3], 108% (inactive); in assay [4], 85.7% (inactive); in assay [5] it was 82.9% (inactive); in assay [6] (setting [9]), 84.9%; in assay [6] (setting [10]), 82.9%. Besides, the Her2 level in assay [2] is 112% (inactive). In addition, the differential viability (reversal) in assay [6] (H69AR cells + 2 uM doxorubicin) was -2.03% (inactive). For the same compound, the inhibition is -4.62% (inactive) in assay [7] and 8.33% (inactive) in assay [8].

With `Cc1nnc(SCCn2c(N3CC(C)CC(C)C3)nc3c2c(=O)n(C)c(=O)n3C)s1` (stereo not given), the viability in assay [1] is 106%; in assay [3], 106% (inactive); in assay [4] it was 93.8% (inactive); in assay [5], 95.9% (inactive); in assay [6] (setting [9]) it was 98.2%; in assay [6] (setting [10]), 95.9%. In assay [2], the Her2 level was 99.5% (inactive). In addition, in assay [6] (H69AR cells + 2 uM doxorubicin), the differential viability (reversal) is -2.37% (inactive). Further, the inhibition in assay [7] is 0.26% (inactive); in assay [8], 24.7% (inactive).

For `O=C(OCC(=O)N1CCCCCC1)c1cccs1`, the viability in assay [1] was 99%; in assay [3], 99% (inactive); in assay [4], 103% (inactive); in assay [5], 106% (inactive); in assay [6] (setting [9]), 96.7%; in assay [6] (setting [10]) it was 106%. Further, the Her2 level in assay [2] was 95.5% (inactive). For the same compound, in assay [6] (H69AR cells + 2 uM doxorubicin), the differential viability (reversal) was 9.71% (inactive). Also, the inhibition is -0.67% (inactive) in assay [7] and 1.77% (inactive) in assay [8].

As to `Cc1cc(-c2ccccc2)c(C#N)c(N)n1`, the viability in assay [1] was 114%; in assay [3], 114% (inactive); in assay [4] it was 81.9% (inactive); in assay [5], 99.3% (inactive); in assay [6] (setting [9]) it was 92.8%; in assay [6] (setting [10]), 99.3%. For the same compound, the Her2 level in assay [2] is 91% (inactive). For the same compound, the differential viability (reversal) in assay [6] (H69AR cells + 2 uM doxorubicin) was 6.5% (inactive). Moreover, the inhibition is -2.3% (inactive) in assay [7] and -0.98% (inactive) in assay [8].

For `COc1ccc(N(C(=O)c2ccco2)S(=O)(=O)c2cc(OC)ccc2OC)cc1`, the viability was 102% in assay [1]; 102% (inactive) in assay [3]; 81% (inactive) in assay [4]; 72.2% (inactive) in assay [5]; 97.9% in assay [6] (setting [9]); 72.2% in assay [6] (setting [10]). Further, the Her2 level in assay [2] is 84.5% (inactive). In addition, the differential viability (reversal) in assay [6] (H69AR cells + 2 uM doxorubicin) is -25.7% (inactive). In addition, the inhibition in assay [7] is -1.84% (inactive); in assay [8], 4.17% (inactive).

For `COC(=O)CC1SC(=O)NC1=O` (stereo not given), the viability in assay [1] is 110%; in assay [3], 110% (inactive); in assay [4] it was 102% (inactive); in assay [5] it was 105% (inactive); in assay [6] (setting [9]), 94.6%; in assay [6] (setting [10]) it was 105%. In assay [2], the Her2 level is 120% (inactive). The differential viability (reversal) in assay [6] (H69AR cells + 2 uM doxorubicin) was 10.4% (inactive). For the same compound, the inhibition is 1.05% (inactive) in assay [7] and -7.21% (inactive) in assay [8].

Consider `O=C(NC1CCCc2ccccc21)C1CCN(S(=O)(=O)c2cnc[nH]2)CC1` (stereo not given), for which the viability in assay [1] is 104%; in assay [3], 104% (inactive); in assay [4], 102% (inactive); in assay [5], 94.8% (inactive); in assay [6] (setting [9]) it was 106%; in assay [6] (setting [10]) it was 94.8%. In assay [2], the Her2 level was 100% (inactive). Besides, in assay [6] (H69AR cells + 2 uM doxorubicin), the differential viability (reversal) was -11.3% (inactive). Also, the inhibition was -0.79% (inactive) in assay [7] and -3.87% (inactive) in assay [8].

As to `CCOC(=O)CCCn1nc(C)n2c(cc3sccc32)c1=O`, the viability was 87.5% in assay [1]; 87.5% (inactive) in assay [3]; 91.8% (inactive) in assay [4]; 102% (inactive) in assay [5]; 81% in assay [6] (setting [9]); 102% in assay [6] (setting [10]). Besides, the Her2 level in assay [2] was 94.5% (inactive). In addition, the differential viability (reversal) in assay [6] (H69AR cells + 2 uM doxorubicin) is 20.7% (inactive). The inhibition in assay [7] was -5.07% (inactive); in assay [8] it was -3.77% (inactive).

Consider `Cc1cccc(NC(=O)c2cc3n(n2)C(C(F)(F)F)CC(c2ccc4c(c2)OCO4)N3)c1` (stereo not given), for which the viability in assay [1] was 113%; in assay [3] it was 113% (inactive); in assay [4], 56.9% (inactive); in assay [5] it was 73.9% (inactive); in assay [6] (setting [9]), 80.2%; in assay [6] (setting [10]), 73.9%. In addition, the Her2 level in assay [2] was 68.5% (inactive). In addition, the differential viability (reversal) in assay [6] (H69AR cells + 2 uM doxorubicin) is -6.35% (inactive). Moreover, the results for the inhibition in assay [7] and in assay [8] were -0.53% (inactive) and 1.61% (inactive), respectively.

`CS(=O)(=O)N1CCCC(C(=O)NCCCN2CCC(Cc3ccccc3)CC2)C1` (stereo not given): the viability in assay [1] was 108%; in assay [3] it was 108% (inactive); in assay [4], 101% (inactive); in assay [5] it was 103% (inactive); in assay [6] (setting [9]), 103%; in assay [6] (setting [10]) it was 103%. In assay [2], the Her2 level is 115% (inactive). Besides, the differential viability (reversal) in assay [6] (H69AR cells + 2 uM doxorubicin) is 0.23% (inactive). The inhibition in assay [7] was 2.6% (inactive); in assay [8], -5.56% (inactive).

In the case of `O=C(CSc1nnnn1-c1ccc2c(c1)OCO2)NCc1cccs1`, the viability in assay [1] was 88%; in assay [3], 88% (inactive); in assay [4], 93.2% (inactive); in assay [5], 86.8% (inactive); in assay [6] (setting [9]) it was 93.8%; in assay [6] (setting [10]), 86.8%. Also, in assay [2], the Her2 level is 90.5% (inactive). Moreover, the differential viability (reversal) in assay [6] (H69AR cells + 2 uM doxorubicin) is -7.04% (inactive). In addition, the inhibition in assay [7] was -5.68% (inactive); in assay [8], -1.64% (inactive).

`CCC(=O)OCCn1c(=O)c2cc3c(=O)n(CCOC(=O)CC)c(=O)c3cc2c1=O`: the viability in assay [1] is 99%; in assay [3] it was 99% (inactive); in assay [4], 98.3% (inactive); in assay [5] it was 87.2% (inactive); in assay [6] (setting [9]), 91.1%; in assay [6] (setting [10]), 87.2%. Moreover, the Her2 level in assay [2] was 135% (inactive). For the same compound, the differential viability (reversal) in assay [6] (H69AR cells + 2 uM doxorubicin) is -3.94% (inactive). The inhibition in assay [7] is 4.55% (inactive); in assay [8], -4.83% (inactive).

Turning to `CN(C)CCCN1C(=O)C(=O)/C(=C(/O)c2ccncc2)C1c1cccc(Br)c1` (stereo not given), the viability in assay [1] is 90.5%; in assay [3] it was 90.5% (inactive); in assay [4], 118% (inactive); in assay [5], 94.5% (inactive); in assay [6] (setting [9]), 89.3%; in assay [6] (setting [10]) it was 94.5%. In assay [2], the Her2 level was 97% (inactive). Moreover, in assay [6] (H69AR cells + 2 uM doxorubicin), the differential viability (reversal) is 5.26% (inactive). Moreover, the inhibition was -2.93% (inactive) in assay [7] and -5.9% (inactive) in assay [8].

Broadly, the viability is a read-out of living cells in per cent, often relative to untreated cells. What is called inhibition is the drop in the measured response relative to a control, in per cent.
